Measured values from ChEMBL document CHEMBL1132985, “Design and SAR of novel potassium channel openers targeted for urge urinary incontinence. 2. Selective and potent benzylamino cyclobutenediones” (J Med Chem, 2000).

How the values were obtained:
Assay type in all cases: functional
Rattus norvegicus [1] = species: Rattus norvegicus; assay: In vitro inhibitory concentration that relaxed KCL induced contraction in rat detrusor strip by 50%
Rattus norvegicus [2] = assay: The percent change in the frequency of spontaneous bladder contractions after oral administration of a dose of 3 mg/kg in rat hypertrophic bladder model
Summary of the method: (§1)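 Female Sprague-Dawley rats (190-210 g) given partial proximal urethral ligation (4-0 silk over 1 mm rod) under isoflurane; bladder catheter, cystometry in metabolic cages after overnight saline perfusion (2 mL/h), saline infusion 20 mL/h. Oral dosing in PEG-200 2 h after first cystometry, repeat ~1 h post-dose; % change in contraction frequency from pre-drug; ED50 from dose-response.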

Rattus norvegicus [3] = assay: The percent change in BP was determined after oral administration of a dose of 10 mg/kg in rat hypertrophied model
[4] = Selectivity ratio of MAP ED20/bladder ED50
Summary of the method: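 Ratio of oral MAP ED20 in normotensive rats to oral ED50 for 50% fall in spontaneous bladder contraction frequency in rat hypertrophied unstable-bladder model.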

Rattus norvegicus [5] = assay: Compound was evaluated in vivo for the effective dose that cause a 50% reduction in frequency of spontaneous bladder contraction in the rat hypertrophied model after oral administration; summary of the method: as §1
Rattus norvegicus [6] = assay: Compound was evaluated in vivo for the effective dose that cause a 20% drop in MAP normotensive rat after oral administration

| Compound | IC50 (Rattus norvegicus [1]) [nM] | also measured |
| --- | --- | --- |
| CC(/N=c1\c(O)c(O)\c1=N/[C@H](C)C(C)(C)C)c1ccc(C#N)cc1 (stereo partly drawn) | 6500 | – |
| CCCC/N=c1\c(O)c(O)\c1=N/Cc1ccc(C#N)cc1 | > 30000 | – |
| CCC(C)(C)/N=c1\c(O)c(O)\c1=N/Cc1cc(C)cc(C)c1 | > 30000 | – |
| CCC(C)(C)/N=c1\c(O)c(O)\c1=N/Cc1ccc(SC)cc1 | 5600 | – |
| C[C@](O)(C(=O)Nc1ccc(C(=O)c2ccccc2)cc1)C(F)(F)F [ZD-6169] | – | Ratio [4]: 2.9; ED50 (Rattus norvegicus [5]): 2.4 mg/kg |
| CN(C)c1c(NCc2ccc(C#N)cc2)c(=O)c1=O | > 30000 | – |
| N#Cc1ccc(CNc2c(NC3CCCC3)c(=O)c2=O)cc1 | 9400 | – |
| CC(C)(C)/N=c1\c(O)c(O)\c1=N/Cc1cccnc1 | 2600 | – |
| CC(C)(C)/N=c1\c(O)c(O)\c1=N/Cc1ccc(F)cc1F | 2100 | – |
| COc1ccc(C/N=c2\c(O)c(O)\c2=N/C(C)(C)C)cc1 | 4800 | – |
| CC1(C)Oc2ccc(OC(F)(F)F)cc2[C@@H](N2Cc3ccccc3C2=O)[C@@H]1O [CELIKALIM] | – | Ratio [4]: 0.7; ED50 (Rattus norvegicus [5]): 0.3 mg/kg; ED20 (Rattus norvegicus [6]): 0.2 mg/kg |
| CC(C)(C)/N=c1\c(O)c(O)\c1=N/Cc1ccncc1 | 3000 | – |
| N#Cc1ccc(CNc2c(N)c(=O)c2=O)cc1 | > 30000 | – |
| CC(C)(C)/N=c1\c(O)c(O)\c1=N/Cc1c(F)cccc1F | 7500 | – |
| CCc1cc(C#N)ccc1Nc1c(N[C@H](C)C(C)(C)C)c(=O)c1=O | – | Ratio [4]: 17.7; ED50 (Rattus norvegicus [5]): 0.13 mg/kg; ED20 (Rattus norvegicus [6]): 2.3 mg/kg |
| CCc1cc(C/N=c2\c(O)c(O)\c2=N/C(C)(C)C)ccc1C#N | 6100 | – |
| CC(C)(C)/N=c1\c(O)c(O)\c1=N/Cc1cccc(F)c1 | 2400 | – |
| Cc1cc(Cl)cc(Cl)c1C/N=c1\c(O)c(O)\c1=N/C(C)C(C)(C)C (stereo not drawn) | 9800 | – |
| CC(/N=c1\c(O)c(O)\c1=N/CCc1ccc(C#N)cc1)C(C)(C)C (stereo not drawn) | > 30000 | – |
| CC(C)(C)/N=c1\c(O)c(O)\c1=N/Cc1ccc(C#N)c(Cl)c1 | 1100 | – |

| Compound | IC50 (Rattus norvegicus [1]) [nM] | also measured |
| --- | --- | --- |
| CCC/N=c1\c(O)c(O)\c1=N/Cc1ccc(C#N)cc1 | 21900 | – |
| CC(C)C/N=c1\c(O)c(O)\c1=N/Cc1ccc(C#N)cc1 | 10200 | – |
| N#Cc1ccc(CNc2c(NCC(F)(F)C(F)(F)F)c(=O)c2=O)cc1 | 14400 | – |
| C/N=c1\c(O)c(O)\c1=N/Cc1ccc(C#N)cc1 | > 30000 | – |
| CC(/N=c1/c(NC(=O)c2ccc(C#N)cc2)c(O)c1=O)C(C)(C)C (stereo not drawn) | 11500 | – |
| CC(C)(C)/N=c1\c(O)c(O)\c1=N/Cc1cc(F)ccc1F | 3900 | – |
| CCCC(=O)N(Cc1c(C)cc(Cl)cc1Cl)c1c(NC(C)(C)CC)c(=O)c1=O | – | ED50 (Rattus norvegicus [5]): 3.9 mg/kg |
| CCC(C)(C)/N=c1\c(O)c(O)\c1=N/Cc1ccc(C#N)c(Cl)c1 | 260 | – |
| CC(C)(CO)/N=c1\c(O)c(O)\c1=N/Cc1ccc(C#N)cc1 | 21300 | – |
| CC(C)(C)/N=c1\c(O)c(O)\c1=N/Cc1ccccn1 | 11500 | – |
| CC(C)/N=c1\c(O)c(O)\c1=N/Cc1ccc(C#N)cc1 | 14000 | – |
| CCC(C)(C)/N=c1\c(O)c(O)\c1=N/Cc1c(C)cccc1Cl | 4400 | – |
| N#Cc1ccc(CNc2c(NCc3ccc(C#N)cc3)c(=O)c2=O)cc1 | > 30000 | – |
| CC(C)(C)/N=c1\c(O)c(O)\c1=N/Cc1ccccc1 | 3400 | – |
| CC(C)(C)/N=c1\c(O)c(O)\c1=N/CCc1ccc(C#N)cc1 | > 30000 | – |
| CCCC(=O)N(Cc1ccc(C#N)cc1)c1c(NC(C)C(C)(C)C)c(=O)c1=O (stereo not drawn) | 12200 | ED50 (Rattus norvegicus [5]): 8 mg/kg |
| CCC(C)(C)/N=c1\c(O)c(O)\c1=N/Cc1ccc(C)c(C)c1 | > 30000 | – |
| CC[C@@H](C)/N=c1\c(O)c(O)\c1=N/Cc1ccc(C#N)cc1 | 4000 | – |
| CC[C@H](C)/N=c1\c(O)c(O)\c1=N/Cc1ccc(C#N)cc1 | 2200 | – |
| CN(c1c(NCc2ccc(C#N)cc2)c(=O)c1=O)C(C)(C)C | 18300 | – |

More lines, in order of falling IC50 (Rattus norvegicus [1]), values ahead:

| IC50 (Rattus norvegicus [1]) [nM] | Compound | also measured |
| --- | --- | --- |
| 2100 | CC(C)(C)/N=c1\c(O)c(O)\c1=N/Cc1ccccc1F | – |
| 2000 | CCc1cc(C#N)ccc1C/N=c1\c(O)c(O)\c1=N/[C@H](C)C(C)(C)C | – |
| 1900 | Cc1cc(C#N)cc(Cl)c1C/N=c1\c(O)c(O)\c1=N/C(C)C(C)(C)C (stereo not drawn) | – |
| 1700 | CC(C)(C)/N=c1\c(O)c(O)\c1=N/Cc1ccc(Cl)cc1 | – |
| 1600 | CCC(C)(C)/N=c1\c(O)c(O)\c1=N/Cc1ccc(F)c(F)c1 | – |
| 1500 | CCC(C)(C)/N=c1\c(O)c(O)\c1=N/Cc1ccc(F)cc1Cl | – |
| 1500 | CC(C)(C)/N=c1\c(O)c(O)\c1=N/Cc1ccc(F)cc1 | – |
| 1400 | CC(C)(C)/N=c1\c(O)c(O)\c1=N/Cc1ccc(F)cc1Cl | – |
| 1300 | CCC(CC)/N=c1\c(O)c(O)\c1=N/Cc1ccc(C#N)cc1 | – |
| 1300 | CC(C)(C)/N=c1\c(O)c(O)\c1=N/Cc1ccc(Cl)cc1Cl | – |
| 1200 | CCC(C)(C)/N=c1\c(O)c(O)\c1=N/Cc1c(C)cc(Br)cc1C | – |
| 1100 | CCC(C)(C)/N=c1\c(O)c(O)\c1=N/Cc1ccc(C#N)cc1 | – |
| 1100 | CC(C)(C)/N=c1\c(O)c(O)\c1=N/Cc1c(Cl)cccc1Cl | – |
| 870 | CCC(C)(C)/N=c1\c(O)c(O)\c1=N/Cc1ccc(F)c(Cl)c1 | – |
| 830 | CCC(C)(C)/N=c1\c(O)c(O)\c1=N/Cc1c(C)cccc1C | – |
| 750 | CCC(C)(C)/N=c1\c(O)c(O)\c1=N/Cc1cc(F)cc(F)c1 | – |
| 630 | Cc1ccc(C/N=c2\c(O)c(O)\c2=N/C(C)(C)C)c(C)c1 | – |
| 530 | CCC(C)(C)/N=c1\c(O)c(O)\c1=N/Cc1ccc(C)cc1C | – |
| 360 | CCC(C)(C)/N=c1\c(O)c(O)\c1=N/Cc1ccc(F)cc1 | – |

| IC50 (Rattus norvegicus [1]) [nM] | Compound | also measured |
| --- | --- | --- |
| 340 | CC(/N=c1\c(O)c(O)\c1=N/Cc1ccc(Cl)cc1Cl)C(C)(C)C (stereo not drawn) | – |
| 310 | CCC(C)(C)/N=c1\c(O)c(O)\c1=N/Cc1c(C)cc(C)cc1C | – |
| 290 | Cc1cc(Br)cc(C)c1C/N=c1\c(O)c(O)\c1=N/C(C)(C)C | – |
| 280 | CCC(C)(C)/N=c1\c(O)c(O)\c1=N/Cc1c(Cl)cccc1Cl | – |
| 270 | C[C@@H](/N=c1\c(O)c(O)\c1=N/Cc1ccc(C#N)cc1)C(C)(C)C | Change (Rattus norvegicus [2]): -69%; Change (Rattus norvegicus [3]): 7% |
| 270 | CC(C)(C)/N=c1\c(O)c(O)\c1=N/Cc1ccc(C#N)cc1 | Change (Rattus norvegicus [2]): -52%; ED50 (Rattus norvegicus [5]): 3 mg/kg |
| 270 | CCc1cc(Br)ccc1C/N=c1\c(O)c(O)\c1=N/C(C)(C)C | – |
| 240 | CCc1cc(C#N)ccc1C/N=c1\c(O)c(O)\c1=N/C(C)(C)C | – |
| 220 | Cc1cc(Cl)cc(Cl)c1C/N=c1\c(O)c(O)\c1=N/C(C)(C)C | – |
| 220 | CCC(C)(C)/N=c1\c(O)c(O)\c1=N/Cc1ccc(F)cc1F | – |
| 210 | CCC(C)(C)/N=c1\c(O)c(O)\c1=N/Cc1ccc(Cl)cc1Cl | – |
| 200 | CCC(C)(C)/N=c1\c(O)c(O)\c1=N/Cc1c(C)cc(C)cc1Cl | – |
| 180 | CC(/N=c1\c(O)c(O)\c1=N/Cc1ccc(C#N)cc1Cl)C(C)(C)C (stereo not drawn) | – |
| 160 | CCC(C)(C)/N=c1\c(O)c(O)\c1=N/Cc1c(C)cc(C#N)cc1Cl | – |
| 140 | CC(C)(C)/N=c1\c(O)c(O)\c1=N/Cc1ccc(C#N)cc1Cl | ED50 (Rattus norvegicus [5]): 3 mg/kg |
| 130 | CCC(C)(C)/N=c1\c(O)c(O)\c1=N/Cc1ccc(C#N)cc1Cl | – |
| 110 | CCc1cc(C#N)ccc1C/N=c1\c(O)c(O)\c1=N/C(C)(C)CC | – |
| 100 | CCC(C)(C)Nc1c(NCc2c(C)cc(Cl)cc2Cl)c(=O)c1=O | Change (Rattus norvegicus [2]): -82%; Ratio [4]: 166; Change (Rattus norvegicus [3]): -7%; ED50 (Rattus norvegicus [5]): 0.6 mg/kg; ED20 (Rattus norvegicus [6]): 100 mg/kg |
